According to ChEMBL document CHEMBL1151955, “Activation of PPARgamma by metabolites from the flowers of purple coneflower (Echinacea purpurea)” (J Nat Prod, 2009):
Each block holds one compound with its values, some of them ahead of it. Activity calls are given as the source filed them. The rule behind the calls is not given here.

Assays:
[1] = biological target: T1, Peroxisome proliferator-activated receptor gamma (Homo sapiens) (UniProt P37231); assay: Agonist activity at human PPARgamma ligand binding domain expressed in MEF cells co-transfected with Gal4-responsive luciferase vector assessed as photinus/renilla luciferase activity at 100 uM by transactivation assay relative to control; type: cell-based
T1 sequence (whole entry): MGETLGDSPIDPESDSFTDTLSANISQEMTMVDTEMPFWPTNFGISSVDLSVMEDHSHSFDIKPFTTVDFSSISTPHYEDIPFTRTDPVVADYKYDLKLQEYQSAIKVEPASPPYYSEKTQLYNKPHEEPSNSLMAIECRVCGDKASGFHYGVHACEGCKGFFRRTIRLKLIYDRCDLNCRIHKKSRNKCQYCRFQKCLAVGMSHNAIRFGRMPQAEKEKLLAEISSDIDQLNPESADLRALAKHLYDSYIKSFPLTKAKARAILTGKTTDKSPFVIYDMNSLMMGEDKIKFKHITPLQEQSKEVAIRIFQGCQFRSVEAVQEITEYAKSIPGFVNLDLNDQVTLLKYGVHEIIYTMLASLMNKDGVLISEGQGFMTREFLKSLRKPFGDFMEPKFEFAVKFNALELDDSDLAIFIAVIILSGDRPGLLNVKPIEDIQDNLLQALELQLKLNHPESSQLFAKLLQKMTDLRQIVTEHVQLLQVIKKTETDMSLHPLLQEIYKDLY
Outline: (§1)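 Mouse embryonic fibroblasts were transiently transfected at 50-70% confluence. Each well got 2.5 ng pRL-CMV Renilla vector, 30 ng Gal4-responsive luciferase reporter and 15 ng pM-hPPARγ-LBD. Medium was changed at 6 h to DMEM with vehicle (0.1% DMSO), 1 µM rosiglitazone or compound. Cells were lysed 18 h post-transfection for dual luciferase. Photinus was normalized to Renilla and expressed as fold over vehicle. Triplicates, each read in duplicate.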

3T3-L1 [2] = assay: Induction of adipocytes differentiation in mouse 3T3L1 cells treated after 48 hrs postconfluence measured after 8 days using MDI protocol; type: functional, cell-based
Outline: (§2)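 3T3-L1 cells were induced two days postconfluence in DMEM/10% FBS with compound plus 1 µM dexamethasone, 0.5 mM isobutylmethylxanthine and 1 µg/mL insulin. At 48 h they were refed with compound and 1 µg/mL insulin. From day 4 medium was DMEM/10% FBS, changed every second day. At day 8 cells were formaldehyde-fixed and stained with Oil Red O. Triplicate, three concentrations.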

MEF = assay: Apparent cytotoxicity against MEF at 100 uM; type: cell-based; settings: mouse
3T3-L1 [3] = assay: Induction of adipocytes differentiation in mouse 3T3L1 cells treated after 48 hrs postconfluence measured after 8 days using DEX protocol; type: functional, cell-based
Outline: (§3)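 3T3-L1 cells were grown in DMEM with 10% calf serum. Two days postconfluence (day 0) they were induced in DMEM/10% FBS with compound plus 1 µM dexamethasone, then refed at 48 h with compound. From day 4 medium was DMEM/10% FBS, changed every second day. At day 8 cells were formaldehyde-fixed and stained for triacylglycerol with Oil Red O. Triplicate, three concentrations.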

[4] = biological target: T1, Peroxisome proliferator-activated receptor gamma (Homo sapiens); assay: Agonist activity at human PPARgamma ligand binding domain expressed in MEF cells co-transfected with Gal4-responsive luciferase vector assessed as photinus/renilla luciferase activity at 80 uM by transactivation assay relative to control; type: cell-based; outline: as §1
[5] = biological target: T1, Peroxisome proliferator-activated receptor gamma (Homo sapiens); assay: Agonist activity at human PPARgamma ligand binding domain expressed in MEF cells co-transfected with Gal4-responsive luciferase vector assessed as photinus/renilla luciferase activity at 40 uM by transactivation assay relative to control; type: cell-based; outline: as §1
[6] = biological target: T1, Peroxisome proliferator-activated receptor gamma (Homo sapiens); assay: Agonist activity at human PPARgamma ligand binding domain expressed in MEF cells co-transfected with Gal4-responsive luciferase vector assessed as photinus/renilla luciferase activity at 30 uM by transactivation assay relative to control; type: cell-based; outline: as §1
3T3-L1 [7] = assay: Increase in insulin-stimulated [14C]2-deoxy-D-glucose uptake in mouse 3T3L1 cells after 48 hrs by scintillation counting; type: functional, cell-based
Outline: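 MDI-differentiated 3T3-L1 adipocytes were treated with compound or 1 µM rosiglitazone from day 8 for 48 h, then serum-starved 2 h at 37 °C. Cells were incubated in KRHB pH 7.4 for 30 min, insulin was added for 15 min, then [14C]2-deoxy-D-glucose at 1.0 mM final glucose for 15 min. Background came from 20 µM cytochalasin B wells. Scintillation counting, 8 wells per condition, mean ± SEM.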

3T3-L1 [8] = assay: Induction of adipocytes differentiation in mouse 3T3L1 cells at > 200 uM treated after 48 hrs postconfluence measured after 8 days using DEX protocol; type: functional, cell-based; outline: as §3
3T3-L1 [9] = assay: Induction of adipocytes differentiation in mouse 3T3L1 cells at > 200 uM treated after 48 hrs postconfluence measured after 8 days using MDI protocol; type: functional, cell-based; outline: as §2

SMILES: C/C=C\C#CCC/C=C\C=C\C(=O)NCC(C)C
fold change (FC) [1]: 2

fold change (FC) [4]: 4
SMILES: CCCCCCC/C=C/C=C/C(=O)NCC(C)C
Activity (3T3-L1 [2]): Active
Activity (MEF): Toxic
Activity (3T3-L1 [3]): Active

fold change (FC) [5]: 10
SMILES: CCCCC/C=C\C/C=C\CCCCCCCC(=O)O

fold change (FC) [6]: 10
SMILES: C/C=C/C=C\C/C=C\CCCCC/C=C/C(=O)NCC(C)C
Activity (3T3-L1 [7]): Dose-dependent effect
Activity (MEF): Toxic
Activity (3T3-L1 [8]): inactive
Activity (3T3-L1 [9]): inactive

fold change (FC) [1]: 2
SMILES: C/C=C/C=C\CC/C=C/C=C/C(=O)NCC(C)C

fold change (FC) [5]: 10
SMILES: CC/C=C\C/C=C\C/C=C\CCCCCCCC(=O)O

fold change (FC) [5]: 10
SMILES: CCCCCC/C=C\CCCCCCCC(=O)O

fold change (FC) [1]: 2
SMILES: C/C=C\C=C/CC/C=C/C=C/C(=O)NCC(C)C
